ChEMBL document CHEMBL4376888, “Discovery of Potent, Selective, and Direct Acid Sphingomyelinase Inhibitors with Antidepressant Activity” (J Med Chem, 2020)
The source made the active and inactive calls. No cut-off for these calls is given here.

How the values were obtained:
[1] = tested on: Rattus norvegicus; assay: Antidepressant activity in Sprague-Dawley rat model of reserpine-induced depression assessed as increase in grooming frequency at 12 mg/kg, ip administered twice daily for 2 weeks measured for 5 mins by open field test; format: functional, organism-based
Procedure, shortened: (§1)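 Female SD rats (6-8 weeks, 200 g) given reserpine 4 mg/Kg ip daily to induce depression; test agent in 5 % DMSO, 2 % Tween 80, 5 % glucose, ip twice a day for two weeks. Each rat placed in the central square of a 100 cm × 100 cm box (25 squares, walls ~42 cm); centre time, grid crossings, rearing and grooming recorded over 5 min, 7:30–12:00; n = 8.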

[2] = tested on: Rattus norvegicus; assay: Reversal of reserpine-induced inhibition of neurogenesis in Sprague-Dawley rat hippocampus at 12 mg/kg, ip administered twice daily for 2 weeks by EDU-incorporation assay; format: functional, organism-based
Procedure, shortened: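 Reserpine-depressed female SD rats (4 mg/Kg ip daily; drug ip twice daily for two weeks) injected with EdU 8 mg/kg twice in 1 day, killed 96 h later. Frozen brain sections washed with glycine and PBS, Click-iT stained 30 min, Hoechst 33342 30 min; hippocampal proliferation scored by fluorescence microscopy; n = 5.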

[3] = tested on: Rattus norvegicus; assay: Antidepressant activity in Sprague-Dawley rat model of reserpine-induced depression assessed as increase in time passing the grid at 12 mg/kg, ip administered twice daily for 2 weeks measured for 5 mins by open field test; format: functional, organism-based; procedure, shortened: as §1
[4] = tested on: Rattus norvegicus; assay: Antidepressant activity in Sprague-Dawley rat model of reserpine-induced depression assessed as reduction in total time spent in center at 12 mg/kg, ip administered twice daily for 2 weeks measured for 5 mins by open field test; format: functional, organism-based; procedure, shortened: as §1
[5] = tested on: NIH3T3; assay: Cytotoxicity against mouse NIH/3T3 cells assessed as reduction in cell viability after 24 hrs by MTT assay; format: cell-based; conditions: mouse, nih3t3, 24 h
Procedure, shortened: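 NIH3T3 cells in DMEM with 10 % FBS at 37 °C, 5 % CO₂, grown overnight, then inhibitor added for 24 h; viability read by MTT.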

[6] = tested on: Rattus norvegicus; assay: Antidepressant activity in Sprague-Dawley rat model of reserpine-induced depression assessed as increase in frequency of upright at 12 mg/kg, ip administered twice daily for 2 weeks measured for 5 mins by open field test; format: functional, organism-based; procedure, shortened: as §1
[7] = molecular target: T1, Sphingomyelin phosphodiesterase 2 (Homo sapiens) (UniProt O60906); assay: Inhibition of neutral sphingomyelinase (unknown origin) at 100 uM using NBD-sphingomyelin as substrate after 30 mins by fluorescence based assay
T1 sequence (whole entry): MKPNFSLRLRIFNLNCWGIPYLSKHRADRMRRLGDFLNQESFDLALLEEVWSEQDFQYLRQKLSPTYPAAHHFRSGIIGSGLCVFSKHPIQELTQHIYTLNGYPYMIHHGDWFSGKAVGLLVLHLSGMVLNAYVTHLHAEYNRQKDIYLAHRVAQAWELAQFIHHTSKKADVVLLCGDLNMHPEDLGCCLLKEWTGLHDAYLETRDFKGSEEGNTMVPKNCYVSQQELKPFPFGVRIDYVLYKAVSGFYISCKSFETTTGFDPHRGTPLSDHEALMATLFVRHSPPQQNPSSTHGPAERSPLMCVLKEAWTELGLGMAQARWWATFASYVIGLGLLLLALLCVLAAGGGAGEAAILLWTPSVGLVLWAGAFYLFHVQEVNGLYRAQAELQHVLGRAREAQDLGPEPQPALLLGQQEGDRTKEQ
Procedure, shortened: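 Neutral sphingomyelinase assay run as the ASM cell-extract assay (NBD-sphingomyelin, 37 °C, 30 min, chloroform/methanol extraction, TLC, NBD-ceramide fluorescence). Buffer was 200 mM Tris-HCl pH 7.4 with 10 mM MgCl2 and 10 mM dithiothreitol. Tested at 100 μM.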

[8] = molecular target: T2, Sphingomyelin phosphodiesterase (Homo sapiens, UniProt P17405); assay: Inhibition of human Huh7 cell derived acid sphingomyelinase using NBD-sphingomyelin as substrate after 30 mins by fluorescence based assay
T2 sequence (P17405 whole entry): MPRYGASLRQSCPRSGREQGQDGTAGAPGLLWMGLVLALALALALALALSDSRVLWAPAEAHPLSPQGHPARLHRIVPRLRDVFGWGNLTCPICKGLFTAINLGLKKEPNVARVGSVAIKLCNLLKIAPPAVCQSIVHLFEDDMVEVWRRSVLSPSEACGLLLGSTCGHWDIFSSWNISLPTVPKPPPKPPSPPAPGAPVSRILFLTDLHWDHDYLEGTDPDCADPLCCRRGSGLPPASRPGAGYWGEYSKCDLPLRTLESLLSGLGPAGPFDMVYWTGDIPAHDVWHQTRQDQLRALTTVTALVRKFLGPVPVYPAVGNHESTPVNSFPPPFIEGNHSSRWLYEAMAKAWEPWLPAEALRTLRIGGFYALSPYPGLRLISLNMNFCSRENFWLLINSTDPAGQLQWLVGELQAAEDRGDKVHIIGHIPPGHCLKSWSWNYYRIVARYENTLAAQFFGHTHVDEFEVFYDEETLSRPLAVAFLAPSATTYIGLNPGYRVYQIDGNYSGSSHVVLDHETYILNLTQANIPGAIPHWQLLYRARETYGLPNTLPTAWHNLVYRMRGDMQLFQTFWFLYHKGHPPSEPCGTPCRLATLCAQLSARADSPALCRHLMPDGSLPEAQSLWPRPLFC
Procedure, shortened: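 Cultured cells were lysed in 25 mM Tris-HCl pH 7.4, 5 mM EDTA, sonicated and cleared at 300 g. 400 μg protein incubated with NBD-sphingomyelin in 100 mM sodium acetate pH 4.7, 1% Triton X-100, 40 mM CaCl2, 100 μM ZnCl2. Inhibitors added in DMSO, 37 °C, 30 min. Stopped with chloroform/methanol 2:1; NBD-ceramide fluorescence after TLC.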

[9] = molecular target: T2, Sphingomyelin phosphodiesterase; assay: Inhibition of recombinant human acid sphingomyelinase (His62 to Pro628 residues) using NBD-sphingomyelin as substrate after 30 mins by fluorescence based assay
Procedure, shortened: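 Buffer 100 mM sodium acetate pH 4.7, 1% Triton X-100, 40 mM CaCl2, 100 μM ZnCl2. Inhibitors in DMSO at various concentrations, 37 °C, 30 min. NBD-ceramide fluorescence after chloroform/methanol extraction and TLC.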

[10] = Solubility of the compound in physiological saline; format: physicochemical; conditions: buffer
[11] = molecular target: T2, Sphingomyelin phosphodiesterase; assay: Inhibition of acid sphingomyelinase (unknown origin)

Row | SMILES | inhibition [7] | IC50 [8] [µM] | IC50 [9] [µM] | further results
1 | CN(C)CCC=C1c2ccccc2CCc2ccccc21 [AMITRIPTYLINE] | – | – | – | Activity [1]: Active; Activity [2]: Active; Activity [3]: Active; Activity [4]: Active; Activity [5]: Non-Toxic; Activity [6]: Active
2 | O=C(NO)c1cc(OCc2ccc(-c3ccccc3)cc2)no1 | inactive | 0.88 | 4.09 | –
3 | CCCCCCCCCCOc1cc(C(=O)NO)ccc1OC | – | – | 0.89 | –
4 | CCCCCCCC(N)(P(=O)(O)O)P(=O)(O)O | – | – | – | IC50 [11]: 0.02 µM
5 | COc1ccc(C(=O)NO)cc1OCc1ccc(-c2ccc(Cl)cc2)cc1 | inactive | 0.34 | 8.07 | solubility [10]: Insoluble
6 | COc1c(O)cc2oc3cc(O)c(CC=C(C)C)c(O)c3c(=O)c2c1CC=C(C)C [MANGOSTIN] | – | 14.1 | – | –
7 | CCCCCCCCCCOc1cc(C(=O)NO)on1 | inactive | 0.36 | 2.2 | –
8 | CCCCCCCCCCCCC/C=C/[C@H](O)[C@@H](COP(=O)([O-])OCC[N+](C)(C)C)NC(=S)NC(C)(C)C | – | – | – | Ki [11]: 70 µM
9 | CCc1nc(-c2ccc(COc3cccc(C(=O)NO)c3)cc2)no1 | – | 34.7 | – | –
10 | CCOc1ccc2oc(-c3cc(Br)cc4c3OCOC4)c(N)c(=O)c2c1 | – | – | – | IC50 [11]: 3.1 µM
11 | O=C(NO)c1cccc(OCc2ccc(-c3cccnc3)cc2)c1 | – | 52.3 | – | –
12 | COc1ccc(-c2nc(COc3cc(C(=O)NO)ccc3OC)no2)cc1OC | – | 13.8 | – | –

The next lines start with results.

Row | inhibition [7] | IC50 [8] [µM] | IC50 [9] [µM] | SMILES | further results
13 | inactive | – | – | COc1ccc(C(=O)NO)cc1OCc1ccc(-c2ccccc2)cc1 | solubility [10]: Insoluble
14 | inactive | 21.6 | – | COc1ccc(C(=O)NO)cc1OCc1noc(-c2ccc(Cl)cc2)n1 | –
15 | inactive | 4.97 | 3.83 | COc1ccc(C(=O)NO)cc1OCc1ccc(-c2cccnc2)cc1 | –
16 | – | > 100 | – | O=C(NO)c1cccc(OCc2ccc(-c3noc(-c4ccc(Br)cc4)n3)cc2)c1 | –
17 | – | > 100 | – | O=C(NO)c1cccc(OCc2ccc(-c3noc(-c4ccccc4)n3)cc2)c1 | –
18 | – | > 100 | – | COc1ccc(C(=O)NO)cc1OCc1ccc(-c2noc(-c3ccc(Br)cc3)n2)cc1 | –
19 | inactive | – | – | CCCCCCc1ccc(COc2cccc(C(=O)NO)c2)cc1 | solubility [10]: Insoluble
20 | – | > 100 | – | O=C(NO)c1cccc(OCc2ccc(-c3noc(-c4cccc(F)c4)n3)cc2)c1 | –
21 | inactive | 9.22 | – | COc1ccc(C(=O)NO)cc1OCc1noc(-c2cccc(Cl)c2)n1 | –
22 | – | 7.83 | 4.93 | O=C(NO)c1cccc(OCc2ccc(-c3noc(Cc4ccccc4)n3)cc2)c1 | –
23 | inactive | 19.6 | – | O=C(NO)c1cccc(OCc2ccc(-c3ccccc3)cc2)c1 | solubility [10]: Insoluble
24 | – | 8.96 | 0.36 | O=C(NO)c1cccc(OCc2ccc(-c3ccc(Cl)cc3)cc2)c1 | solubility [10]: Insoluble
25 | inactive | – | – | CCCCCCc1ccc(COc2cc(C(=O)NO)ccc2OC)cc1 | solubility [10]: Insoluble
26 | inactive | 1.73 | 4.25 | O=C(NO)c1cccc(OCc2ccc(-c3noc(CCc4ccccc4)n3)cc2)c1 | –
